# Laboratory results: ChEMBL document CHEMBL6115033, “Discovery of a Pyrazolopyridinone-Based MYC Inhibitor That Selectively Engages Intracellular c-MYC and Disrupts MYC-MAX Heterodimerization” (J Med Chem, 2025)
# Active and inactive are the calls of the source. The calls are words filed in the database; no cut-off is given here.
# Assays:
# [1] = test system: MDA-MB-231; assay: Antiproliferative activity against human MDA-MB-231 cells assessed as cell viability incubated for 96 hrs by MTT assay; type: functional, cell-based; details: MDA-MB-231, 96 h
# Summary of the method: (§1)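 Adherent cells (2000/well) attached overnight, then exposed to compounds at 0.14–100 µM for 96 h in DMEM with 10% FBS. MTT at 0.5 mg/mL for 4 h in the dark, formazan dissolved in DMSO, absorbance at 570 nm. Compounds were freshly prepared in DMSO, with DMSO below 1%.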
# [2] = test system: MDA-MB-468; assay: Antiproliferative activity against human MDA-MB-468 cells assessed as cell viability incubated for 96 hrs by MTT assay; type: functional, cell-based; details: MDA-MB-468, 96 h; summary of the method: as §1
# [3] = test system: MCF7; assay: Antiproliferative activity against human MCF7 cells assessed as cell viability incubated for 96 hrs by MTT assay; type: functional, cell-based; details: MCF7, 96 h; summary of the method: as §1
# [4] = Antiproliferative activity against human P493-6 cells expressing MYC assessed as inhibition of cell proliferation incubated for 96 hrs by cell titer glo assay; type: functional, cell-based; details: P493-6, 96 h
# Summary of the method: (§2)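 P493-6 cells (3000/well, RPMI) were seeded overnight at 37 °C, then given compounds at final 0.14–100 µM for 96 h. MYC-off cells were pretreated with 0.1 µg/mL tetracycline for 72 h. Read-out was CellTiter-Glo luminescence after equilibration to room temperature. IC50 was determined in high-MYC and MYC-off cells.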
# [5] = Antiproliferative activity against tetracycline-treated human P493-6 cells expressing MYC assessed as inhibition of cell proliferation incubated for 96 hrs by cell titer glo assay; type: functional, cell-based; details: P493-6, 96 h; summary of the method: as §2
# [6] = Selectivity index, ratio of IC50 for antiproliferative activity against tetracycline-treated human P493-6 cells expressing MYC assessed as inhibition of cell proliferation to IC50 for antiproliferative activity against human P493-6 cells expressing MYC assessed as inhibition of cell proliferation; type: functional
# Summary of the method: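 MYC-off P493-6 cells obtained by 72 h pretreatment with 0.1 µg/mL tetracycline and compared with untreated MYC-high cells. Cells seeded at 3000 per 100 uL, held overnight at 37 °C, then treated at 0.14–100 uM final for 96 h. Viability read by CellTiter-Glo luminescence. IC50 values determined in both states and compared as a selectivity index.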
# [7] = Induction of apoptosis in human P493-6 cells assessed as viable cells at 25 uM incubated for 24 hrs by Annexin V/PI staining based flow cytometry analysis (reference value: 90.8%); type: functional; details: read-out: Activity
# [8] = Induction of apoptosis in human P493-6 cells assessed as early apoptotic cells at 25 uM incubated for 24 hrs by Annexin V/PI staining based flow cytometry analysis (reference value: 2.52 %); type: functional
# [9] = Induction of apoptosis in human P493-6 cells assessed as late apoptotic cells at 25 uM incubated for 24 hrs by Annexin V/PI staining based flow cytometry analysis (reference value: 6.52 %); type: functional
# [10] = Induction of apoptosis in human P493-6 cells assessed as necrotic cells at 25 uM incubated for 24 hrs by Annexin V/PI staining based flow cytometry analysis (reference value: 0.11 %); type: functional
# [11] = test system: P493-6; assay: Antiproliferative activity against human P493-6 cells expressing MYC assessed as inhibition of cell proliferation at 25 uM incubated for 96 hrs by cell titer glo assay; type: functional, cell-based
# Summary of the method: (§3)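 P493-6 cells, either untreated (high MYC) or MYC-off after 0.1 µg/mL tetracycline for 72 h, were exposed to 25 µM for 96 h. Read-out was % survival by CellTiter-Glo luminescence. Mean ± SD, n = 6, unpaired t-test.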
# [12] = test system: P493-6; assay: Antiproliferative activity against tetracycline-treated human P493-6 cells expressing MYC assessed as inhibition of cell proliferation at 25 uM incubated for 96 hrs by cell titer glo assay; type: functional, cell-based; summary of the method: as §3
# [13] = biological target: T1, c-Myc/c-Max (Homo sapiens) (UniProt P01106+P61244); assay: Disruption of MYC-MAX interaction in human MDA-MB-468 cells assessed as reduction in myc level at 25 uM; type: cell-based
# T1 sequence (P01106 whole entry): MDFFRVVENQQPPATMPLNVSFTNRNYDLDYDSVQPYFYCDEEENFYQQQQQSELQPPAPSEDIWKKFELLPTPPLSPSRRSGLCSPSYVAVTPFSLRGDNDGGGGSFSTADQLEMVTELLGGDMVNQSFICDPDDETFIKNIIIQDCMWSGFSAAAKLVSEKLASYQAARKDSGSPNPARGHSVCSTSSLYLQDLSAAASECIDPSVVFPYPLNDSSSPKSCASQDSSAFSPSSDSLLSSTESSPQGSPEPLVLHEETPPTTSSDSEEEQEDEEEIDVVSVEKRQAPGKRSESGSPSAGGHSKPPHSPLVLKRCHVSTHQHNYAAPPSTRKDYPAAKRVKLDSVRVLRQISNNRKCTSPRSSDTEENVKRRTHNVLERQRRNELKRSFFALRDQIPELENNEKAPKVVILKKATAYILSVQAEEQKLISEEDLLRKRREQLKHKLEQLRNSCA
# T1 sequence (P61244 2-160 partner limits assumed): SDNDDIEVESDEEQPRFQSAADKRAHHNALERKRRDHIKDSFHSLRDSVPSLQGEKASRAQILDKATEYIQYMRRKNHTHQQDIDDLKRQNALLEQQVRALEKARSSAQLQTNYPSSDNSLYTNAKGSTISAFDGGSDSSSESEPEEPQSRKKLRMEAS
# [14] = biological target: T1, c-Myc/c-Max (Homo sapiens); assay: Disruption of MYC-MAX interaction in human P493-6 cells assessed as reduction in myc level at 25 uM; type: cell-based
Compound,IC50 [1],IC50 [2],IC50 [3],Activity [13],Activity [14],IC50 [4],IC50 [5],Ratio IC50 [6],viability at 25 µM [7],Activity [8],Activity [9],Activity [10],Activity [11],Activity [12]
Cc1ccc(-c2nn(-c3ccccc3)c3[nH]c(=O)c(C#N)cc23)cc1,34.7 µM,32.4 µM,20.4 µM,,,21.1 µM,51.3 µM,2.4,,,,,,
CCc1ccc(/C=C2/SC(=S)NC2=O)cc1,44.7 µM,39.8 µM,,,,35.1 µM,59.5 µM,1.7,89.3%,2.54%,8.06%,0.062%,,
N#Cc1cc2c(-c3ccc(F)cc3)nn(-c3ccc(F)cc3)c2[nH]c1=O,> 100 µM,79.4 µM,9.3 µM,,,> 100 µM,> 100 µM,,,,,,,
N#Cc1cc2c(-c3ccc(Br)cc3)nn(-c3ccccc3)c2[nH]c1=O,5.5 µM,13.2 µM,12.2 µM,Active,Active,15.6 µM,35.9 µM,2.3,,,,,Active,Active
Cc1ccc(-c2nn(-c3ccc(Cl)cc3)c3[nH]c(=O)c(C#N)cc23)cc1,58.9 µM,71.6 µM,> 100 µM,,,,,,,,,,,

# Further compounds by falling IC50 [1], results first:
IC50 [1],IC50 [2],IC50 [3],Activity [13],Activity [14],Compound,IC50 [4],IC50 [5],Ratio IC50 [6],viability at 25 µM [7],Activity [8],Activity [9],Activity [10],Activity [11],Activity [12]
38 µM,33.1 µM,16.6 µM,,,COc1ccc(-c2nn(-c3ccccc3)c3[nH]c(=O)c(C#N)cc23)cc1,20.9 µM,> 100 µM,>4,,,,,,
9.8 µM,7.9 µM,9.3 µM,,,COc1ccc(-n2nc(-c3ccc(C)cc3)c3cc(C#N)c(=O)[nH]c32)cc1,51.2 µM,75.9 µM,1.5,,,,,,
